The subject of the experiment is Spodoptera litura. The experiment in a line: Antifeedant activity against Spodoptera litura in compound treated cork borer from fresh sweet potato leaves by Choice Leaf-Disk Bioassay. The class given is functional. The essentials:
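Partly eaten disks were photocopied and scanned to digital files, and each treated disk was measured against an intact disk. Antifeedant index (AFI) = % treated consumed/(% treated + % control consumed) × 100. The effective dose was taken as the midpoint between complete inhibition and no effect.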

Activity calls are given as the source filed them. No cut-off for these calls is given here.

In turn, `COc1ccc(/C=C/C(=O)c2c(O)cc(OC)cc2OC)cc1` [FLAVOKAWAIN A] gave an ED50 of 90 ×10⁻⁷ mol/cm2 and a pED50 of 5.05.

The molecule `COc1c(OC)c(O)c2c(=O)c(OC)c(-c3ccccc3)oc2c1OC` came in with an ED50 of 0.2 ×10⁻⁷ mol/cm2 and a pED50 of 7.7.

The molecule `C=C(C)[C@H]1Cc2c(ccc3c2O[C@@H]2COc4cc(OC)c(OC)cc4[C@@H]2C3=O)O1` [ROTENONE] gave an ED50 of 1.5 ×10⁻⁷ mol/cm2 and a pED50 of 6.82.

On to `COc1ccc(-c2cc(=O)c3c(OC)c(OC)c(OC)c(OC)c3o2)cc1` [TANGERETIN], for which the ED50 was 2.8 ×10⁻⁷ mol/cm2 and the pED50 came to 6.55.

Take `COc1cc2oc(-c3ccccc3)c(OC)c(=O)c2c(O)c1O`: the ED50 stood at 0.25 ×10⁻⁷ mol/cm2 and the pED50 turned out to be 7.6.

Molecule `COc1cc(O)cc(O)c1C(=O)/C=C/c1ccc(O)cc1` [HELICHRYSETIN] returned an ED50 of 3.8 ×10⁻⁷ mol/cm2 and a pED50 of 6.42.

The molecule `COc1ccc(-c2oc3c(OC)c(OC)c(OC)c(O)c3c(=O)c2OC)cc1` [5-HYDROXYAURANETIN] yielded an ED50 of 1.1 ×10⁻⁷ mol/cm2 and a pED50 of 6.96.

With `COc1ccc(-c2cc(=O)c3c(O)c(OC)c(OC)c(OC)c3o2)cc1` [GARDENIN B], the ED50 turned out to be 1.8 ×10⁻⁷ mol/cm2 and the pED50 is recorded as 6.74.

For the molecule `O=c1c(O)c(-c2ccc(O)c(O)c2)oc2cc(O)cc(O)c12`, the ED50 result was “inactive”.

With `COc1cc(O)c2c(=O)c(OC)c(-c3ccc(OC)c(OC)c3)oc2c1`, the ED50 result is “inactive”.

For the origin of these results see ChEMBL document CHEMBL3045478, “Insect antifeedant flavonoids from Gnaphalium affine D. Don” (2000).
